# Measurements: ChEMBL document CHEMBL1781961, “Synthesis and in vitro antibacterial activity of 7-(3-alkoxyimino-4-amino-4-methylpiperidin-1-yl) fluoroquinolone derivatives” (Eur J Med Chem, 2011)
# Experiments:
# Pseudomonas aeruginosa [1] = test: Antibacterial activity against 10^4 CFU Pseudomonas aeruginosa 09-32 after 18 hrs by CLSI agar dilution method; type: functional; settings: 09-32, 18 h
# Streptococcus pneumoniae = test: Antibacterial activity against 10^4 CFU Streptococcus pneumoniae 08-4 after 18 hrs by CLSI agar dilution method; type: functional; settings: 08-4, 18 h
# [2] = system: Staphylococcus epidermidis; test: Antibacterial activity against 10^4 CFU methicillin-resistant Staphylococcus epidermidis 09-2 after 18 hrs by CLSI agar dilution method; type: functional; settings: 09-2, 18 h
# Enterococcus faecalis [3] = test: Antibacterial activity against 10^4 CFU Enterococcus faecalis 08-10 after 18 hrs by CLSI agar dilution method; type: functional; settings: 08-10, 18 h
# Pseudomonas aeruginosa [4] = test: Antibacterial activity against 10^4 CFU Pseudomonas aeruginosa ATCC 27853 after 18 hrs by CLSI agar dilution method; type: functional; settings: ATCC 27853, 18 h
# [5] = Cytotoxicity against MDCK cells after 48 hrs by CPE assay; type: cell-based, Canis lupus familiaris; settings: dog
# How it was run: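 MDCK cells kept in Minimum Essential Medium with Earle's salt plus 10% fetal bovine serum at 37 °C, 5% CO₂. […] Medium then replaced by assay medium with or without compound. After 48 h exposure, viability read by CPE assay. CC₅₀ calculated by Reed–Muench analysis.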
# Escherichia coli [6] = test: Antibacterial activity against 10^4 CFU Escherichia coli 08-21 after 18 hrs by CLSI agar dilution method; type: functional; settings: 08-21, 18 h
# Klebsiella pneumoniae [7] = test: Antibacterial activity against 10^4 CFU Klebsiella pneumoniae 09-22 after 18 hrs by CLSI agar dilution method; type: functional; settings: 09-22, 18 h
# Staphylococcus aureus [8] = test: Antibacterial activity against 10^4 CFU methicillin-resistant Staphylococcus aureus 08-1 after 18 hrs by CLSI agar dilution method; type: functional; settings: 08-1, 18 h
# Enterococcus faecalis [9] = test: Antibacterial activity against 10^4 CFU Enterococcus faecalis 08-12 after 18 hrs by CLSI agar dilution method; type: functional; settings: 08-12, 18 h
# Enterococcus faecium [10] = test: Antibacterial activity against 10^4 CFU Enterococcus faecium 08-2 after 18 hrs by CLSI agar dilution method; type: functional; settings: 08-2, 18 h
# Escherichia coli [11] = test: Antibacterial activity against 10^4 CFU Escherichia coli ATCC 25922 after 18 hrs by CLSI agar dilution method; type: functional; settings: ATCC 25922, 18 h
# Enterococcus faecium [12] = test: Antibacterial activity against 10^4 CFU Enterococcus faecium 06-7 after 18 hrs by CLSI agar dilution method; type: functional; settings: 06-7, 18 h
# Klebsiella pneumoniae [13] = test: Antibacterial activity against 10^4 CFU Klebsiella pneumoniae 09-23 after 18 hrs by CLSI agar dilution method; type: functional; settings: 09-23, 18 h
# Staphylococcus aureus [14] = test: Antibacterial activity against 10^4 CFU Staphylococcus aureus ATCC 25923 after 18 hrs by CLSI agar dilution method; type: functional; settings: ATCC 25923, 18 h
# Staphylococcus aureus [15] = test: Antibacterial activity against 10^4 CFU methicillin-sensitive Staphylococcus aureus 08-1 after 18 hrs by CLSI agar dilution method; type: functional; settings: 08-1, 18 h
# [16] = system: Staphylococcus epidermidis; test: Antibacterial activity against 10^4 CFU methicillin-sensitive Staphylococcus epidermidis 09-6 after 18 hrs by CLSI agar dilution method; type: functional; settings: 09-6, 18 h
SMILES,MIC (Pseudomonas aeruginosa [1]),MIC (Streptococcus pneumoniae),MIC [2],MIC (Enterococcus faecalis [3]),MIC (Pseudomonas aeruginosa [4]),CC50 at 48 h [5],MIC (Escherichia coli [6]),MIC (Klebsiella pneumoniae [7]),MIC (Staphylococcus aureus [8]),MIC (Enterococcus faecalis [9]),MIC (Enterococcus faecium [10]),MIC (Escherichia coli [11]),MIC (Enterococcus faecium [12]),MIC (Klebsiella pneumoniae [13]),MIC (Staphylococcus aureus [14]),MIC (Staphylococcus aureus [15]),MIC [16]
CCO/N=C1\CN(c2c(F)cc3c(=O)c(C(=O)O)cn(C4CC4)c3c2F)CCC1(C)N (configuration not stated),4 µg/mL,4 µg/mL,0.5 µg/mL,4 µg/mL,8 µg/mL,288 µM,> 128 µg/mL,4 µg/mL,0.5 µg/mL,> 128 µg/mL,> 128 µg/mL,128 µg/mL,> 128 µg/mL,> 128 µg/mL,0.5 µg/mL,0.5 µg/mL,0.5 µg/mL
CO/N=C1\CN(c2c(F)cc3c(=O)c(C(=O)O)cn(C4CC4)c3c2OC(F)F)CCC1(C)N (configuration not stated),2 µg/mL,0.25 µg/mL,0.25 µg/mL,8 µg/mL,4 µg/mL,1070 µM,> 128 µg/mL,2 µg/mL,0.25 µg/mL,> 128 µg/mL,> 128 µg/mL,128 µg/mL,> 128 µg/mL,> 128 µg/mL,0.25 µg/mL,0.25 µg/mL,0.25 µg/mL
CCO/N=C1\CN(c2c(F)cc3c(=O)c(C(=O)O)cn(C4CC4)c3c2OC(F)F)CCC1(C)N (configuration not stated),16 µg/mL,0.25 µg/mL,0.25 µg/mL,8 µg/mL,4 µg/mL,518 µM,128 µg/mL,16 µg/mL,0.25 µg/mL,32 µg/mL,128 µg/mL,16 µg/mL,128 µg/mL,8 µg/mL,0.125 µg/mL,0.25 µg/mL,0.25 µg/mL
CCO/N=C1\CN(c2c(F)cc3c(=O)c(C(=O)O)cn(C4CC4)c3c2OC)CCC1(C)N (configuration not stated),0.5 µg/mL,0.25 µg/mL,0.25 µg/mL,1 µg/mL,4 µg/mL,280 µM,> 128 µg/mL,1 µg/mL,0.25 µg/mL,128 µg/mL,64 µg/mL,128 µg/mL,128 µg/mL,> 128 µg/mL,0.25 µg/mL,0.25 µg/mL,0.25 µg/mL
CO/N=C1\CN(c2c(F)cc3c(=O)c(C(=O)O)cn4c3c2OC[C@@H]4C)CCC1(C)N (some centres not stated),128 µg/mL,0.25 µg/mL,0.25 µg/mL,16 µg/mL,8 µg/mL,1510 µM,> 128 µg/mL,2 µg/mL,0.25 µg/mL,> 128 µg/mL,> 128 µg/mL,128 µg/mL,> 128 µg/mL,> 128 µg/mL,0.25 µg/mL,0.25 µg/mL,0.25 µg/mL
CCO/N=C1\CN(c2c(F)cc3c(=O)c(C(=O)O)cn4c3c2OC[C@@H]4C)CCC1(C)N (some centres not stated),64 µg/mL,2 µg/mL,0.25 µg/mL,32 µg/mL,4 µg/mL,1160 µM,64 µg/mL,64 µg/mL,0.25 µg/mL,64 µg/mL,32 µg/mL,32 µg/mL,> 128 µg/mL,2 µg/mL,0.25 µg/mL,0.25 µg/mL,0.25 µg/mL
C[C@H]1COc2c(N3CCN(C)CC3)c(F)cc3c(=O)c(C(=O)O)cn1c23.C[C@H]1COc2c(N3CCN(C)CC3)c(F)cc3c(=O)c(C(=O)O)cn1c23.O [LEVOFLOXACIN],16 µg/mL,,0.25 µg/mL,8 µg/mL,,,16 µg/mL,16 µg/mL,0.125 µg/mL,8 µg/mL,4 µg/mL,2 µg/mL,16 µg/mL,16 µg/mL,0.25 µg/mL,0.125 µg/mL,4 µg/mL
COc1c(N2C[C@@H]3CCCN[C@@H]3C2)c(F)cc2c(=O)c(C(=O)O)cn(C3CC3)c12 [MOXIFLOXACIN],,,,,,161 µM,,,,,,,,,,,
